These results are taken from ChEMBL document CHEMBL1125033, “Structure-activity relationship of antiestrogens. Phenolic analogues of 2,3-diaryl-2H-1-benzopyrans” (J Med Chem, 1990).

Assay [1] deals with T1, Estrogen receptor (Rattus norvegicus) (UniProt P06211+Q62986). The assay can be described thus: Relative binding affinity against estrogen receptor(ER). It counts as protein assay. Summed up: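 Uterine cytosol from immature rats primed s.c. with 0.1 μg E₂ 24 h before sacrifice, one uterine equivalent per mL TEA buffer (pH 7.4, 7% DMF). Incubated 18-20 h at 4 °C with ³H-E₂ (5 × 10⁻⁹ M) and competitor at 10⁻⁴–10⁻⁹ M, in triplicate. Charcoal-dextran separation for 20 min, then scintillation counting.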

For assay [2], the target named is T1, Estrogen receptor (Rattus norvegicus).
For assay [3] the target is unchanged. The source holds these as a separate data set.
In assay [4] the test system is Anti-estrogen binding site (AEBS) (Rattus norvegicus). Put plainly: Relative binding affinity against Antiestrogen binding site(AEBS).

For `Oc1ccc2c(c1)OC(c1ccc(OCCN3CCCCC3)cc1)C(c1ccccc1)=C2` (stereo not given), the relative binding affinity (RBA) in assay [1] was determined as 9.5; in assay [4], 13. Also, the Mean weight worked out at 21.2 mg in assay [2] and 15.2 mg in assay [3].

With `Oc1ccc(C2=Cc3ccccc3OC2c2ccc(OCCN3CCCCC3)cc2)cc1` (stereo not given), the figures for the relative binding affinity (RBA) in assay [1] and in assay [4] were 4.2 and 14, respectively. For the same compound, the Mean weight in assay [2] amounted to 11.6 mg; in assay [3], 10.4 mg.

With `C1=C(c2ccccc2)C(c2ccc(OCCN3CCCCC3)cc2)Oc2ccccc21` (stereo not given), the Mean weight in assay [2] stood at 18.6 mg; in assay [3], 15.3 mg. The relative binding affinity (RBA) in assay [4] came out at 225.

With `COc1ccc(C2=C(C(=O)c3ccc(OCCN4CCCC4)cc3)c3ccccc3CC2)cc1`, the relative binding affinity (RBA) was found to be 8 in assay [1] and 25 in assay [4]. Besides, the figures for the Mean weight in assay [2] and in assay [3] were 29.1 mg and 18.6 mg, respectively.

Compound `Oc1ccc(C2=Cc3ccc(O)cc3OC2c2ccc(O)cc2)cc1` (stereo not given) had a relative binding affinity (RBA) in assay [1] of 2.2. In addition, the Mean weight was found to be 44.2 mg in assay [2] and 14.2 mg in assay [3].

For `O=C(c1ccc(OCCN2CCCC2)cc1)c1c(-c2ccc(O)cc2)sc2cc(O)ccc12`, the relative binding affinity (RBA) in assay [1] was determined as 93; in assay [4], 6.5. Besides, the Mean weight in assay [2] was 25.6 mg; in assay [3], 25.5 mg.

With `Oc1ccc(C2=Cc3ccc(O)cc3OC2c2ccc(OCCN3CCCCC3)cc2)cc1` (stereo not given), the relative binding affinity (RBA) was 49 in assay [1] and 2.2 in assay [4]. Besides, the Mean weight in assay [2] turned out to be 12.4 mg; in assay [3] it was 10.6 mg.

With `COc1ccc2c(c1)OC(c1ccc(OCCN3CCCCC3)cc1)C(c1ccccc1)=C2` (stereo not given), the relative binding affinity (RBA) is 0.02 in assay [1] and 21 in assay [4]. The Mean weight is 43.1 mg in assay [2] and 22.6 mg in assay [3].
